{"source": "ChEMBL document CHEMBL5674868", "about": "“Cancer Cells Hijack PRC2 to Modify Multiple Cytokine Pathways” (PLoS One, 2015)", "assay_type_in_all_cases": "cell-based", "key": {"[1]": {"biological_target": "Histone-lysine N-methyltransferase EZH2 (Homo sapiens) (UniProt Q15910)", "sequence (Q15910 whole entry, looked up)": "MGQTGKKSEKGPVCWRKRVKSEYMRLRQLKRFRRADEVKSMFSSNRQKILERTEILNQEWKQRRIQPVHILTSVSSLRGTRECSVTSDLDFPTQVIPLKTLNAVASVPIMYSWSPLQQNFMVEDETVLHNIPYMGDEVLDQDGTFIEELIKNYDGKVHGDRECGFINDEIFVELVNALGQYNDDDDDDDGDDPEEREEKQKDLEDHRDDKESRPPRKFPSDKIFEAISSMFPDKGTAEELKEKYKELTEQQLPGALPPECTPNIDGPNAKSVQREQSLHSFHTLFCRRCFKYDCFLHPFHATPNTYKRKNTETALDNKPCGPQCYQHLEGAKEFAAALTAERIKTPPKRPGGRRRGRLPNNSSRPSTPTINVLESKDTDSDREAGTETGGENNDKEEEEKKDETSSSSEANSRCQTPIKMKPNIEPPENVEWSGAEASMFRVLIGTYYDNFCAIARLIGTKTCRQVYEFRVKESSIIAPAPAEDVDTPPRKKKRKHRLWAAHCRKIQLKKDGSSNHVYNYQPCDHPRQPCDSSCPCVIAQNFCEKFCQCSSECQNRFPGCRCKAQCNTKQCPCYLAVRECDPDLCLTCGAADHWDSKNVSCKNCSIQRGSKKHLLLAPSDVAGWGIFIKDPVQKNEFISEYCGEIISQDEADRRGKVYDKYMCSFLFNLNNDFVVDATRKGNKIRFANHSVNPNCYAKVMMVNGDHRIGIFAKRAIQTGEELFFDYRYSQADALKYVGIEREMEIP", "assay": "Inhibition of EZH2 in human A549 cells assessed as effect on HPRT mRNA level after 6 hrs by RT-PCR analysis in presence of IFN-gamma", "procedure,_shortened": "(§1)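 Cells were treated for two four-day cycles with 2 μM GSK343 or UNC1999, then left untreated or stimulated with human IFNγ for 6 h. mRNA was measured by reverse transcription quantitative PCR and normalized to β-actin. Three biological replicates were run per treatment group.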"}, "[2]": {"biological_target": "Histone-lysine N-methyltransferase EZH2 (Homo sapiens) (UniProt Q15910)", "assay": "Inhibition of EZH2 in human ASPC1 cells assessed as effect on PITX2 mRNA level after 6 hrs by RT-PCR analysis", "procedure,_shortened": "as §1"}, "[3]": {"biological_target": "Histone-lysine N-methyltransferase EZH2 (Homo sapiens) (UniProt Q15910)", "assay": "Inhibition of EZH2 in human ASPC1 cells assessed as effect on HPRT mRNA level after 6 hrs by RT-PCR analysis", "procedure,_shortened": "as §1"}, "[4]": {"biological_target": "Histone-lysine N-methyltransferase EZH2 (Homo sapiens) (UniProt Q15910)", "assay": "Inhibition of EZH2 in human MCF7 cells assessed as effect on PITX2 mRNA level after 6 hrs by RT-PCR analysis in presence of IFN-gamma", "procedure,_shortened": "(§2)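 Cells pretreated for two 4-day cycles with 2 µM GSK343 or UNC1999, then left unstimulated or given human IFNγ for 6 h. RNA reverse-transcribed and measured by quantitative PCR, normalized to β-actin. Three biological replicates per treatment group.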"}, "[5]": {"biological_target": "Histone-lysine N-methyltransferase EZH2 (Homo sapiens) (UniProt Q15910)", "assay": "Inhibition of EZH2 in human HeLa cells assessed as effect on HPRT mRNA level after 6 hrs by RT-PCR analysis", "procedure,_shortened": "as §1"}, "[6]": {"biological_target": "Histone-lysine N-methyltransferase EZH2 (Homo sapiens) (UniProt Q15910)", "assay": "Inhibition of EZH2 in human MCF7 cells assessed as effect on HPRT mRNA level after 6 hrs by RT-PCR analysis in presence of IFN-gamma", "procedure,_shortened": "as §1"}, "[7]": {"biological_target": "Histone-lysine N-methyltransferase EZH2 (Homo sapiens) (UniProt Q15910)", "assay": "Inhibition of EZH2 in human HeLa cells assessed as decrease in H3K27me3 levels at 2 uM after 6 hrs by Western blot analysis"}, "[8]": {"biological_target": "Histone-lysine N-methyltransferase EZH2 (Homo sapiens) (UniProt Q15910)", "assay": "Inhibition of EZH2 in human AsPC1 cells assessed as decrease in H3K27me3 levels at 2 uM after 6 hrs by Western blot analysis"}, "[9]": {"biological_target": "Histone-lysine N-methyltransferase EZH2 (Homo sapiens) (UniProt Q15910)", "assay": "Inhibition of EZH2 in human ASPC1 cells assessed as effect on IRF1 mRNA level after 6 hrs by RT-PCR analysis", "procedure,_shortened": "as §1"}, "[10]": {"biological_target": "Histone-lysine N-methyltransferase EZH2 (Homo sapiens) (UniProt Q15910)", "assay": "Inhibition of EZH2 in human ASPC1 cells assessed as effect on IRF1 mRNA level after 6 hrs by RT-PCR analysis in presence of IFN-gamma", "procedure,_shortened": "as §1"}, "[11]": {"biological_target": "Histone-lysine N-methyltransferase EZH2 (Homo sapiens) (UniProt Q15910)", "assay": "Inhibition of EZH2 in human MCF7 cells assessed as effect on HPRT mRNA level after 6 hrs by RT-PCR analysis", "procedure,_shortened": "as §1"}, "[12]": {"biological_target": "Histone-lysine N-methyltransferase EZH2 (Homo sapiens) (UniProt Q15910)", "assay": "Inhibition of EZH2 in human A549 cells assessed as effect on IRF1 mRNA level after 6 hrs by RT-PCR analysis", "procedure,_shortened": "as §1"}, "[13]": {"biological_target": "Histone-lysine N-methyltransferase EZH2 (Homo sapiens) (UniProt Q15910)", "assay": "Inhibition of EZH2 in human ASPC1 cells assessed as effect on HPRT mRNA level after 6 hrs by RT-PCR analysis in presence of IFN-gamma", "procedure,_shortened": "as §1"}, "[14]": {"biological_target": "Histone-lysine N-methyltransferase EZH2 (Homo sapiens) (UniProt Q15910)", "assay": "Inhibition of EZH2 in human A549 cells assessed as effect on IRF1 mRNA level after 6 hrs by RT-PCR analysis in presence of IFN-gamma", "procedure,_shortened": "as §1"}, "[15]": {"biological_target": "Histone-lysine N-methyltransferase EZH2 (Homo sapiens) (UniProt Q15910)", "assay": "Inhibition of EZH2 in human HeLa cells assessed as effect on IRF1 mRNA level after 6 hrs by RT-PCR analysis in presence of IFN-gamma", "procedure,_shortened": "as §1"}, "[16]": {"biological_target": "Histone-lysine N-methyltransferase EZH2 (Homo sapiens) (UniProt Q15910)", "assay": "Inhibition of EZH2 in human A549 cells assessed as decrease in H3K27me3 levels at 2 uM after 6 hrs by Western blot analysis"}, "[17]": {"biological_target": "Histone-lysine N-methyltransferase EZH2 (Homo sapiens) (UniProt Q15910)", "assay": "Inhibition of EZH2 in human HeLa cells assessed as effect on HPRT mRNA level after 6 hrs by RT-PCR analysis in presence of IFN-gamma", "procedure,_shortened": "as §1"}, "[18]": {"biological_target": "Histone-lysine N-methyltransferase EZH2 (Homo sapiens) (UniProt Q15910)", "assay": "Inhibition of EZH2 in human MCF7 cells assessed as effect on PITX2 mRNA level after 6 hrs by RT-PCR analysis", "procedure,_shortened": "as §2"}, "[19]": {"biological_target": "Histone-lysine N-methyltransferase EZH2 (Homo sapiens) (UniProt Q15910)", "assay": "Inhibition of EZH2 in human HeLa cells assessed as effect on PITX2 mRNA level after 6 hrs by RT-PCR analysis in presence of IFN-gamma", "procedure,_shortened": "as §1"}, "[20]": {"biological_target": "Histone-lysine N-methyltransferase EZH2 (Homo sapiens) (UniProt Q15910)", "assay": "Inhibition of EZH2 in human A549 cells assessed as effect on PITX2 mRNA level after 6 hrs by RT-PCR analysis in presence of IFN-gamma", "procedure,_shortened": "as §1"}, "[21]": {"biological_target": "Histone-lysine N-methyltransferase EZH2 (Homo sapiens) (UniProt Q15910)", "assay": "Inhibition of EZH2 in human HeLa cells assessed as effect on IRF1 mRNA level after 6 hrs by RT-PCR analysis", "procedure,_shortened": "as §1"}, "[22]": {"biological_target": "Histone-lysine N-methyltransferase EZH2 (Homo sapiens) (UniProt Q15910)", "assay": "Inhibition of EZH2 in human A549 cells assessed as effect on HPRT mRNA level after 6 hrs by RT-PCR analysis", "procedure,_shortened": "as §1"}, "[23]": {"biological_target": "Histone-lysine N-methyltransferase EZH2 (Homo sapiens) (UniProt Q15910)", "assay": "Inhibition of EZH2 in human MCF7 cells assessed as effect on IRF1 mRNA level after 6 hrs by RT-PCR analysis in presence of IFN-gamma", "procedure,_shortened": "as §2"}, "[24]": {"biological_target": "Histone-lysine N-methyltransferase EZH2 (Homo sapiens) (UniProt Q15910)", "assay": "Inhibition of EZH2 in human HeLa cells assessed as effect on PITX2 mRNA level after 6 hrs by RT-PCR analysis", "procedure,_shortened": "as §1"}, "[25]": {"biological_target": "Histone-lysine N-methyltransferase EZH2 (Homo sapiens) (UniProt Q15910)", "assay": "Inhibition of EZH2 in human A549 cells assessed as effect on PITX2 mRNA level after 6 hrs by RT-PCR analysis", "procedure,_shortened": "as §1"}, "[26]": {"biological_target": "Histone-lysine N-methyltransferase EZH2 (Homo sapiens) (UniProt Q15910)", "assay": "Inhibition of EZH2 in human MCF7 cells assessed as decrease in H3K27me3 levels at 2 uM after 6 hrs by Western blot analysis"}, "[27]": {"biological_target": "Histone-lysine N-methyltransferase EZH2 (Homo sapiens) (UniProt Q15910)", "assay": "Inhibition of EZH2 in human MCF7 cells assessed as effect on IRF1 mRNA level after 6 hrs by RT-PCR analysis", "procedure,_shortened": "as §1"}, "[28]": {"biological_target": "Histone-lysine N-methyltransferase EZH2 (Homo sapiens) (UniProt Q15910)", "assay": "Inhibition of EZH2 in human ASPC1 cells assessed as effect on PITX2 mRNA level after 6 hrs by RT-PCR analysis in presence of IFN-gamma", "procedure,_shortened": "as §1"}}, "note": "The source made the active and inactive calls. The rule behind the calls is not given here.", "data": [{"smiles": "CCCc1cc(C)[nH]c(=O)c1CNC(=O)c1cc(-c2ccnc(N3CCN(C)CC3)c2)cc2c1cnn2C(C)C", "values": [{"measurement": "inhibition", "setting": "[1]", "value": "inactive"}, {"measurement": "inhibition", "setting": "[2]", "value": "inactive"}, {"measurement": "inhibition", "setting": "[3]", "value": "inactive"}, {"measurement": "inhibition", "setting": "[4]", "value": "inactive"}, {"measurement": "inhibition", "setting": "[5]", "value": "inactive"}, {"measurement": "inhibition", "setting": "[6]", "value": "inactive"}, {"measurement": "inhibition", "setting": "[7]", "value": "Active"}, {"measurement": "inhibition", "setting": "[8]", "value": "Active"}, {"measurement": "inhibition", "setting": "[9]", "value": "inactive"}, {"measurement": "inhibition", "setting": "[10]", "value": "inactive"}, {"measurement": "inhibition", "setting": "[11]", "value": "inactive"}, {"measurement": "inhibition", "setting": "[12]", "value": "inactive"}, {"measurement": "inhibition", "setting": "[13]", "value": "inactive"}, {"measurement": "inhibition", "setting": "[14]", "value": "inactive"}, {"measurement": "inhibition", "setting": "[15]", "value": "inactive"}, {"measurement": "inhibition", "setting": "[16]", "value": "Active"}, {"measurement": "inhibition", "setting": "[17]", "value": "inactive"}, {"measurement": "inhibition", "setting": "[18]", "value": "inactive"}, {"measurement": "inhibition", "setting": "[19]", "value": "inactive"}, {"measurement": "inhibition", "setting": "[20]", "value": "inactive"}, {"measurement": "inhibition", "setting": "[21]", "value": "inactive"}, {"measurement": "inhibition", "setting": "[22]", "value": "inactive"}, {"measurement": "inhibition", "setting": "[23]", "value": "inactive"}, {"measurement": "inhibition", "setting": "[24]", "value": "inactive"}, {"measurement": "inhibition", "setting": "[25]", "value": "inactive"}, {"measurement": "inhibition", "setting": "[26]", "value": "Active"}, {"measurement": "inhibition", "setting": "[27]", "value": "inactive"}, {"measurement": "inhibition", "setting": "[28]", "value": "inactive"}]}]}
